# Screening data: PubChem BioAssay, Johns Hopkins Ion Channel Center
# Compounds with a hit are over-represented: about 3% of the library has one in this group of screens.
# TRPC4 inh: blocks the mouse TRPC4 cation channel | B-score at 10 µM | AID 2247 | Q9QUQ5 | actives 0.39% (n = 300,000) | HEK293 TRPC4beta/mu-opioid, DAMGO-evoked Fluo4 calcium flux; hits give low values;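 active = B-score over 3 SD under the library average, no early fluorescence shift, positive overall ratio signal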
# Target sequence (Q9QUQ5 whole entry, looked up): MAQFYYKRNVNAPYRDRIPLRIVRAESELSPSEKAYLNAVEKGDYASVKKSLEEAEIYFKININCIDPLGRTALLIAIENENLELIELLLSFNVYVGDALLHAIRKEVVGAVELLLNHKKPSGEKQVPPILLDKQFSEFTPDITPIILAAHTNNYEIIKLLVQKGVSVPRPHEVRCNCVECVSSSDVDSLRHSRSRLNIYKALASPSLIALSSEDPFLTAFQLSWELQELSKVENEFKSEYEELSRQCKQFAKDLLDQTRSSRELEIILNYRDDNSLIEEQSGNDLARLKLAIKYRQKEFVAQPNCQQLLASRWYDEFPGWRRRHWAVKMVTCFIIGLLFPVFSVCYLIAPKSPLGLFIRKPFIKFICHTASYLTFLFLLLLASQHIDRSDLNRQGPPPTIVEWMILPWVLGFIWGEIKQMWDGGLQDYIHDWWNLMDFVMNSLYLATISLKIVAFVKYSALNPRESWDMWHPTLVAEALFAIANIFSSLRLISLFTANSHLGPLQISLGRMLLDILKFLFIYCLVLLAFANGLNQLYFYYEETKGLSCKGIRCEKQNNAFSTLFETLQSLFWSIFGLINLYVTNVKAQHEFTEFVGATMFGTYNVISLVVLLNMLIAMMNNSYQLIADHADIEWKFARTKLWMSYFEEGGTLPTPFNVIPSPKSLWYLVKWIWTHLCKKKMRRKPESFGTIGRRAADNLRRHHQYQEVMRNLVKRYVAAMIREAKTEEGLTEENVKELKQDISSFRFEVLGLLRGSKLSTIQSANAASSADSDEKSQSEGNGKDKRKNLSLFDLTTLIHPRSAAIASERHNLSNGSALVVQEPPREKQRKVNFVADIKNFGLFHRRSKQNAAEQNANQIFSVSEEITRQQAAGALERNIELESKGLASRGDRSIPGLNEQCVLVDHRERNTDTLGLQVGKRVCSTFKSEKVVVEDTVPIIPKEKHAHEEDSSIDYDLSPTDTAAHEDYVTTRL
#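 System: stable TRPC4beta/mu-opioid receptor HEK293 cells; Dosing: single-point compound dosing; Measured by: Fluo4 Ca2+ flux fluorescence; Read-out basis: per-well B score of integrated baseline-normalized Fluo4 ratio.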
# TRPC6 inh: blocks the mouse TRPC6 cation channel; actives 1.1% (n = 310,000); B-score at 10 µM; HEK293-TRPC6, membrane potential dye, ACh-evoked depolarization; hits give low values; Q61143;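 active = B-score under library mean minus 3 SD, initial fluorescence not abnormally high, positive integrated signal ratio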;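 also: B-score derived from integrated fluorescence ratio over the kinetic read; more negative B-score means stronger inhibition of depolarization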
# TRPC6 activator: mouse TRPC6 channel activation; B-score at 10 µM; Q61143; AID 2550; HEK293-TRPC6 membrane potential dye fluorescence; hits give high values; actives 0.13% (n = 310,000);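 active = B-score of the integrated fluorescence ratio above library mean plus 3 SD, and starting fluorescence ratio within library mean plus 5 SD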;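 also: higher score means more depolarization so channel activation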
# TRPC4 act: opens the mouse TRPC4 cation channel; HEK293 TRPC4beta/mu-opioid, Fluo4 calcium fluorescence; hits give high values; actives 0.49% (n = 310,000); Q9QUQ5; B-score at 10 µM;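 active = B-score above 5 SD of library B-scores, and initial fluorescence ratio not above library mean plus 5 SD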;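 also: positive B-score marks a calcium rise read as TRPC4 activation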
#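 System – HEK293 cells stably co-expressing mouse TRPC4beta and mu-opioid receptor · Signal – Fluo4 calcium-sensitive dye fluorescence, kinetic, 1 Hz baseline · Benchmarks – buffer (low) and maximal DAMGO (high) · Read-out – B score of integrated fluorescence ratio per well · Incubation – dye loading 45 min room temperature, 110 s kinetic read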
# TRPC4 potent: allosterically enhances the mouse TRPC4 cation channel | Q9QUQ5 | HEK293 TRPC4beta/mu-opioid, DAMGO EC20, Fluo-4 Ca2+ flux; hits give high values | B-score at 10 µM | actives 0.42% (n = 310,000) | AID 2227;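 active = B-score of calcium response area above 5 SD of library B-scores, with initial fluorescence ratio within 5 SD of library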;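 also: B-score of integrated fluorescence ratio over time as area under calcium response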
# Kir21 inh: blocks the mouse Kir2.1 inward-rectifier potassium channel. P35561. AID 1672. B-score at 10 µM. actives 0.85% (n = 310,000). HEK293-Kir2.1, FluxOR thallium flux fluorescence; hits give low values;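 active = fluorescence ratio B-score at or below minus 3 SD of library scores, with starting-brightness B-score within 2 SD, cut at about -4.2 in these data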;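 also: channel flux triggered by added potassium and thallium sulfate stimulus; B-score of peak minus minimum fluorescence over baseline after thallium stimulus; more negative B-score means stronger Kir2.1 block with less thallium influx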
# * marks the source's active call; other numbers are inactive results; i = inactive; . = not tested or not shown.
SMILES,TRPC4 inh,TRPC6 inh,TRPC6 activator,TRPC4 act,TRPC4 potent,Kir21 inh
COc1ccc(CCN2CCCC(CN(C)C(=O)c3ccoc3)C2)cc1 (stereo unspecified),i,i,i,i,19*,2.75
CC(C)(C)c1cc(Cl)ccc1OCCn1ccnc1,i,i,i,63*,42*,-5.58*
CCc1ccc(C(=O)NNC(=O)c2ccc3c(=O)n4c(nc3c2)CCC4)cc1,i,i,i,i,i,0.07
CN1CCC(NC(=O)c2cc(-c3cccc(Br)c3)nc3ccccc23)CC1,i,i,i,i,i,-3.79
COc1cc(OC)c2cc(C(=O)N[C@H](C(=O)N3CCC[C@H]3C(=O)O)C(C)C)n(C)c2c1,i,i,i,i,i,-0.87
CCOC(=O)Cn1c(=O)oc2cc(S(=O)(=O)Nc3ccc(F)cc3)ccc21,i,i,i,47*,i,-0.14
Cc1ccc(N(Cc2ccccc2)C(=O)c2cc(S(=O)(=O)N3CCOCC3)ccc2Cl)cc1,i,i,i,i,10*,0.23
O=C(CNCCN1CCOCC1)Nc1ccccc1Sc1ccccc1,i,i,i,i,i,-2.25
CC(NC(=O)COC(=O)c1ccccc1SCC(=O)N1CCCC1)c1ccccc1 (stereo unspecified),i,i,i,i,i,0.22
O=C(N/N=C/c1ccccc1F)c1cccc2ccccc12,i,i,i,i,i,-9.33e-16
CC(C)(C)c1cc(C(=O)NCc2cc(F)cc3c2OCOC3)n(Cc2ccccc2)n1,i,i,i,i,13*,-0.15
CCOC(=O)c1ccc(NC(=S)N2CCN(CCO)CC2)cc1,i,i,i,i,i,0.44
O=C(CSc1nc(=O)n2ccccc2n1)Nc1ccc2c(c1)OCO2,i,i,i,i,i,0.21
O=C(CN1CCN(S(=O)(=O)c2ccc(Br)cc2)CC1)N/N=C/c1ccncc1,i,i,i,i,15*,-1.51
COc1ccc(OC)c(S(=O)(=O)Nc2cc(OC)c(Cl)cc2OC)c1,i,i,i,i,i,-5.59*
CC(=O)Nc1ccc(S(=O)(=O)N2CCc3cc4c(cc3C2)OCCCO4)cc1,i,i,i,i,i,0.06
CN(C)C(CNC(=O)c1ccc(C2SCCS2)cc1)c1ccccc1 (stereo unspecified),-5*,i,i,i,i,4.92e-16
CCOC(=O)CN1C(=O)/C(=C2\SC(=S)N(NC(=O)c3cccnc3)C2=O)c2ccccc21,i,i,i,i,i,-0.98
CCOc1ccc2[nH]c(=O)c(CN(Cc3cccs3)Cc3nnnn3C(C)(C)CC)cc2c1,i,i,i,i,i,-2.25
CN1CCN(c2cc(N3CCN(C(=O)c4ccco4)CC3)c3c4c(onc24)-c2ccccc2C3=O)CC1,i,i,i,i,i,-0.89
CCOCc1cc(CN2CCC(CCC(=O)NC3CC3)CC2)ccc1OC,i,i,i,i,i,-0.09
O=[N+]([O-])c1ccc(C[n+]2cc(-c3ccc(Cl)c(Cl)c3)n3c2CCCCC3)cc1,i,i,i,i,i,-2.55
Cc1ccc(/C=N/Nc2nc(N3CCCCC3)nc(N3CCCCC3)n2)o1,i,i,i,i,i,-0.79
Cc1oc(-c2ccccc2Cl)nc1CS(=O)CC(=O)NCCCN1CC(C)CC(C)C1 (stereo unspecified),i,i,i,95*,i,-0.25
COc1ccc(CN(C)CC(O)COc2ccc(C(=O)c3ccccc3)cc2)c(OC)c1OC (stereo unspecified),i,i,i,i,i,-4.28*
CCOc1cc(CNCC(C)C)cc(Cl)c1OCc1ccccc1,i,i,i,i,i,-13.6*
CCN(Cc1ccccc1)S(=O)(=O)c1ccc2c(c1)NC(=O)CC(=O)N2,i,i,i,i,i,-2.18
CC(C)(C)NCC(O)(c1ccc(Cl)cc1)c1ccc(Cl)cc1,i,i,i,i,i,-2.98
CCCCN(C)CCCNC(=O)CN1N=C(c2ccc(Cl)cc2)CCC1=O,i,i,i,102*,12*,-0.02
